Results taken from ChEMBL document CHEMBL4393719, “Tetrahydro-3-benzazepines with fluorinated side chains as NMDA and σ1 receptor antagonists: Synthesis, receptor affinity, selectivity and antiallodynic activity” (Eur J Med Chem, 2019).

Tests used:
[1] = Displacement of [3H] ifenprodil from GluN2B/GluN1a (unknown origin) expressed in mouse L(tk-) cell membranes incubated for 120 mins by scintillation counting method; design: species or system Homo sapiens
How it was run: (§1)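 Membranes from mouse L(tk-) cells co-transfected with dexamethasone-inducible GluN1a/GluN2B (1:5), induced 24 h with 4 μM dexamethasone plus 4 μM ketamine.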

Sus scrofa [2] = species on record: Sus scrofa; experiment: Displacement of [3H]-(+)-MK-801 from NMDA PCP binding site in pig brain cortex membrane at 10 uM incubated for 180 mins by scintillation counting method relative to control; format: cell membranes
Homo sapiens = species on record: Homo sapiens; experiment: Displacement of [3H] ifenprodil from GluN2B/GluN1a (unknown origin) expressed in mouse L(tk-) cell membranes at 10^-10 to 10^-5 mol/L incubated for 120 mins by scintillation counting method relative to control; how it was run: as §1
[3] = target: Sigma non-opioid intracellular receptor 1 (Cavia porcellus) (UniProt Q60492); experiment: Displacement of [3H]-(+)-pentazocine from sigma1 receptor in guinea pig brain cortex membranes at 10^-10 to 10^-5 mol/L incubated for 120 mins by scintillation counting method relative to control; format: cell membranes
[4] = target: Sigma intracellular receptor 2 (Rattus norvegicus) (UniProt Q5U3Y7); experiment: Displacement of [3H]-di-o-tolylguanidine from sigma2 receptor in rat liver membranes at 10^-10 to 10^-5 mol/L incubated for 120 mins by scintillation counting method relative to control; format: cell membranes
Sus scrofa [5] = species on record: Sus scrofa; conditions: at 1 µM

Sigma intracellular receptor 2 (Rattus norvegicus), sequence (Q5U3Y7 whole entry): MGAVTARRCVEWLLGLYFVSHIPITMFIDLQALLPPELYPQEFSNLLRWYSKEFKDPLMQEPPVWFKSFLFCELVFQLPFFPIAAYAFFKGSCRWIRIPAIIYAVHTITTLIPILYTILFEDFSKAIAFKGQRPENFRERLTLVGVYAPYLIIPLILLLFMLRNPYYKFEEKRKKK
Sigma non-opioid intracellular receptor 1 (Cavia porcellus), sequence (Q60492 whole entry): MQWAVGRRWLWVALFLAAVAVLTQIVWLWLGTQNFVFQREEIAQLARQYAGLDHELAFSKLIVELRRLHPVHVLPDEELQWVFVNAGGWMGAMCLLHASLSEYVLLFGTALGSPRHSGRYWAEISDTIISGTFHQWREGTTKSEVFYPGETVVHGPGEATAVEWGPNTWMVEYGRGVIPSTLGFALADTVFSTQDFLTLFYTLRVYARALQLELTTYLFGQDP

Row | Structure (SMILES) | Ki [1] | inhibition (Sus scrofa [2]) | inhibition (Homo sapiens) | inhibition [3] | inhibition [4] | inhibition (Sus scrofa [5])
1 | COc1ccc2c(c1)CCN(CCCCc1ccccc1)CC2O (stereo unspecified) | 706 nM | 22% | – | – | – | –
2 | COc1ccc2c(c1)CCN1CC2OC1C(F)CCc1ccccc1 (stereo unspecified) | – | – | 8% | 0% | 0% | 0%
